Source: PubChem
IDH1 mut inh: blocks human IDH1 R132H reductase activity | O75874 | diaphorase/resazurin fluorescence, 60 min | inhibition, % at 10 µM | hit rate 0.18% among 70,000; in the data active = inhibition above about 34%; inconclusive = no clear call, values can overlap the other calls; inactive = below about 11%;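 also: 0% = DMSO and 100% = no enzyme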
KDM4C inh: inhibitors of human demethylase GASC-1 KDM4C. GST-KDM4C 2-372, H3K9me3 peptide, LANCE TR-FRET. Q9H3R0. hit rate 0.15% among 96,000. inhibition, % at 12.5 µM;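 active = mean replicate inhibition above about 25%, with at least 55% of replicates also reaching it, limit read from the data, passing the limit was not always enough; inconclusive = only one of those two conditions met; inactive = neither condition met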
Target sequence (Q9H3R0 2-372 limits assumed): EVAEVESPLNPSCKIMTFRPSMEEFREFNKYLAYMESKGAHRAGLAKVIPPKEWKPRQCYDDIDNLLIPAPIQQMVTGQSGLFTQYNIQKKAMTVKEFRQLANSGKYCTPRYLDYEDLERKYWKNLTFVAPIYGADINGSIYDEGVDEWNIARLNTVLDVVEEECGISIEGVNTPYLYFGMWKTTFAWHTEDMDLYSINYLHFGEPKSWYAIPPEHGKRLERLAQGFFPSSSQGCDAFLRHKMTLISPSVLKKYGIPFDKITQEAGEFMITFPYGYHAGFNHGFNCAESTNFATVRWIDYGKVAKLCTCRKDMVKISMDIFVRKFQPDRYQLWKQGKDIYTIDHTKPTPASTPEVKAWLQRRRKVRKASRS
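Material: GST-tagged GASC-1 (JMJD2C) catalytic fragment, aa 2-372 / Quantity: enzyme final amount 10 nM / Medium: HEPES buffer, pH 7.5, plus ascorbate / Doses: one test concentration per compound / Incubation: 30 min reaction, 60 min detection, RT / Measured by: LANCE TR-FRET / Read-out: inhibition from TR-FRET ratio decrease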
Pf Dd2 growth: P. falciparum Dd2 growth inhibition | SYBR Green, 72 h; stronger effect = lower value | activity change, % at 10 µM | hit rate 2.3% among 94,000; in the data active = activity change below about -80%; inconclusive = no clear call, values can overlap the other calls
T cruzi growth-1: inhibitors of T. cruzi proliferation; inhibition, % at 8.34 µM; T. cruzi beta-gal in NIH3T3, GalScreen luminescence, 90 h; hit rate 5.9% among 77,000; AID 624255;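 active = mean inhibition above about 93%, with at least 55% of replicates each passing it, limit read from the data, passing the limit was not always enough; inconclusive = only one of those two conditions holds; inactive = neither condition holds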
T cruzi growth-2: inhibitors of T. cruzi proliferation | inhibition, % at 8.35 µM | AID 651739 | T. cruzi beta-gal in NIH3T3, GalScreen luminescence, 90 h | hit rate 72% among 5,600 | shares compounds with T cruzi growth-1;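 active = mean replicate inhibition above about 95% and at least 55% of replicates individually reaching it, limit read from the data; inconclusive = only one of the two criteria is met; inactive = neither criterion is met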
T cruzi growth-3: blocks T. cruzi growth in NIH3T3 host cells; shares compounds with T cruzi growth-1; T. cruzi beta-gal in NIH3T3, GalScreen luminescence, 90 h; inhibition, % at 2.09 µM; hit rate 21% among 5,600; AID 651740;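 active = mean inhibition above about 95%, with at least 55% of replicates also reaching it, limit read from the data; inconclusive = meets just one of the two conditions; inactive = meets neither condition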;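 also: plate controls were neutral control median for no effect and positive control median for full effect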
NIH3T3 tox: NIH/3T3 (mouse) viability loss; shares compounds with T cruzi growth-1; NIH/3T3 viability, CellTiter-Glo ATP luminescence, 90 h; cytotoxicity (signal decrease), % at 8.35 µM; hit rate 14% among 5,600;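 active = mean signal decrease across replicates above about 35% based on untreated-well scatter, with enough replicates individually passing, limit read from the data; inconclusive = no rule stated though some were filed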;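 also: 0% = median of neutral control wells and 100% = median of positive control wells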
3T3 cytotox 2: kills mouse NIH/3T3 fibroblasts | NIH/3T3 viability, CellTiter-Glo ATP luminescence, 90 h | inhibition, % at 24.9 µM | AID 651744 | shares compounds with T cruzi growth-1 | hit rate 56% among 5,600;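 active = mean loss of cell viability signal at or above a set limit, and enough replicates individually reaching it; inconclusive = meets only the mean limit or only the replicate share; inactive = meets neither condition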;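 also: 0% = median of neutral control wells and 100% = median of positive control wells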
Starred values were filed as active, the others as inactive; ? = inconclusive; / = no result shown. A selection: hits, their analogues and other compounds. The true share with any hit is near 5.8%.

SMILES | IDH1 mut inh | KDM4C inh | Pf Dd2 growth | T cruzi growth-1 | T cruzi growth-2 | T cruzi growth-3 | NIH3T3 tox | 3T3 cytotox 2
Cc1ccccc1-c1ccc([C@H]2[C@@H](CO)N3CCCCN(S(=O)(=O)c4ccc(F)cc4)C[C@H]23)cc1 | / | -2 | -67 | 109* | 98* | ? | 12 | 105*
O=C(C[C@H]1CC[C@H]2[C@@H](COC[C@@H](O)CN2Cc2ccc(Oc3ccccc3)cc2)O1)Nc1nccs1 | / | -4 | -33 | 152* | 102* | 18 | -4 | 17
C[C@@H]1CN([C@@H](C)CO)S(=O)(=O)c2ccc(-c3ccc(F)cc3)cc2O[C@H]1CN(C)C(=O)C1CCCCC1 | / | -3 | -66 | 105* | 101* | 73 | 52* | 47*
COc1ccc(S(=O)(=O)N2CC[C@H]3[C@@H](CO)N(C)c4ccc(C5=CCCCC5)cc4[C@H]32)cc1 | / | 4 | -16 | ? | 90 | 108* | 10 | 70*
CCS(=O)(=O)N1CC2(C1)CN(S(=O)(=O)c1ccc(C)cc1)[C@@H](CO)c1[nH]c3cc(OC)ccc3c12 | / | 0 | -77 | / | / | / | / | /
O=C(C1CC1)N1CC[C@@H]2[C@H]1c1cc(-c3cccc(F)c3)ccc1N[C@@H]2CO | / | 4 | -23 | 115* | 105* | 103* | 4 | 28*
C/C=C/c1ccc([C@H]2[C@@H](CO)N3CCCCN(S(=O)(=O)c4cccc(C)c4)C[C@@H]23)cc1 | / | -1 | -7 | 111* | 112* | 69 | 10 | 80*
C[C@H](O)C#Cc1cnc2c(c1)C(=O)N([C@H](C)CO)C[C@@H](C)[C@@H](CN(C)CC1CCOCC1)O2 | / | 1 | 52 | / | / | / | / | /
N#Cc1cccc(-c2ccc3c(c2)[C@@H]2[C@@H](CCN2Cc2cncnc2)[C@@H](CO)N3)c1 | / | 1 | -53 | 105* | 89 | 51 | -2 | 12
C[C@@H]1CN([C@@H](C)CO)S(=O)(=O)c2ccc(C#CC3CC3)cc2O[C@H]1CN(C)C(=O)Nc1cc(F)ccc1F | / | 0 | -37 | 104* | 106* | 71 | 38* | 33*
C[C@@H]1CN([C@H](C)CO)C(=O)c2cc(NC(=O)Cc3cn(C)c4ccccc34)ccc2O[C@H]1CN(C)S(=O)(=O)c1ccccc1 | -29 | 0 | -29 | 15 | / | / | / | /
COCCNC(=O)C[C@H]1CC[C@@H](NC(=O)NC2CCCCC2)[C@H](CO)O1 | 1 | 0 | 27 | -23 | / | / | / | /
CCc1nc(SCC(=O)Nc2ccc(OC)cc2)c2c3c(sc2n1)COC(C)(C)C3 | 2 | / | / | / | / | / | / | /
C[C@H](CO)N1C[C@H](C)[C@H](CN(C)C(=O)c2ccccc2F)Oc2ncc(C#Cc3ccccc3)cc2C1=O | / | 1 | -60 | -19 | / | / | / | /
CC(C)NC(=O)N1CCCCN2[C@H](C1)[C@@H](c1ccc(C#Cc3ccccc3)cc1)[C@@H]2CO | / | -1 | 4 | 76 | / | / | / | /
C[C@H]1CN([C@@H](C)CO)C(=O)Cc2cc(NC(=O)Cc3ccccc3)ccc2O[C@@H]1CN(C)Cc1ccc(C(F)(F)F)cc1 | 0 | 13 | -27 | 120* | 112* | 92 | -5 | 98*
O=C(C[C@H]1CC[C@@H]2[C@H](COC[C@@H](O)CN2CCC(F)(F)F)O1)NCC1CCCCC1 | / | -1 | 13 | 107* | 32 | 6 | 21 | 24
C[C@@H]1CCCCO[C@@H](CN(C)Cc2ccncc2)[C@H](C)CN([C@H](C)CO)C(=O)c2cc(NC(=O)Nc3cccc4ccccc34)ccc2O1 | -3 | 0 | -48 | 98* | 108* | 83 | -14 | 22
N#Cc1cccc(-c2ccc([C@@H]3[C@H]4CN(C(=O)Nc5ccccc5)CCCCN4[C@H]3CO)cc2)c1 | / | 0 | 18 | 102* | 105* | 28 | 17 | 42*
C[C@@H](NC(=O)C[C@H]1C[C@H]2c3cc(NC(=O)Nc4ccccc4F)ccc3O[C@H]2[C@H](CO)O1)c1ccccc1 | 0 | -4 | -13 | / | / | / | / | /
COc1ccccc1S(=O)(=O)N(C)C[C@H]1Oc2cc(C#CCC3CCCC3)ccc2S(=O)(=O)N([C@H](C)CO)C[C@@H]1C | -3 | 0 | -3 | / | / | / | / | /
CCS(=O)(=O)Nc1ccc2c(c1)C(=O)N(C)C[C@@H](OC)[C@H](C)CN(Cc1ccccn1)[C@@H](C)CO2 | 0 | 2 | 40 | 99* | -25 | -32 | -6 | 4
O=C(c1ccc2c(c1)OCO2)N1CC(=O)N2[C@H](C1)[C@H](c1ccc(C#Cc3ccccc3)cc1)[C@@H]2CO | / | -1 | 1 | / | / | / | / | /
N#C[C@@H]1[C@@H](c2ccc(-c3ccccc3F)cc2)[C@H](CO)N1C(=O)Cc1ccccc1 | / | 0 | 9 | 63 | / | / | / | /
C[C@@H]1CCCCO[C@@H](CN(C)C(=O)C2CCCCC2)[C@@H](C)CN([C@@H](C)CO)C(=O)c2cc(NC(=O)Nc3ccc(C(F)(F)F)cc3)ccc2O1 | / | 0 | ? | 120* | 96* | 117* | 38* | 64*
SMILES | IDH1 mut inh | KDM4C inh | Pf Dd2 growth | T cruzi growth-1 | T cruzi growth-2 | T cruzi growth-3 | NIH3T3 tox | 3T3 cytotox 2
COc1cccc(NC(=O)N(C)C[C@H]2Oc3ncc(C4=CCCCC4)cc3C(=O)N([C@H](C)CO)C[C@@H]2C)c1 | -4 | 0 | -52 | 12 | / | / | / | /
O=C(NC[C@@H]1[C@@H](c2ccccc2)[C@@H](CO)N1C(=O)Cc1cccnc1)C1CC1 | / | 1 | -54 | 100* | -35 | -65 | -15 | -8
C[C@@H]1CN([C@H](C)CO)C(=O)c2cc(NC(=O)Nc3ccc(C(F)(F)F)cc3)ccc2O[C@@H](C)CCCCO[C@@H]1CN(C)Cc1ccncc1 | / | 0 | -77 | 92 | / | / | / | /
C[C@@H]1CCCCO[C@H](CN(C)Cc2ccncc2)[C@H](C)CN([C@@H](C)CO)C(=O)c2cc(NC(=O)CCCN(C)C)ccc2O1 | / | 8 | 44 | 4 | / | / | / | /
CC(C)NC(=O)Nc1cccc2c1O[C@H](CN(C)Cc1ccc(Oc3ccccc3)cc1)[C@@H](C)CN([C@@H](C)CO)C2=O | 1 | -1 | -64 | ? | 100* | 83 | -15 | 104*
C/C=C/c1ccc2c(c1)O[C@@H](CN(C)C(=O)Nc1cccc(F)c1)[C@@H](C)CN([C@H](C)CO)S2(=O)=O | 0 | -1 | -51 | 66 | / | / | / | /
C[C@H]1CCCCO[C@H](CN(C)C(=O)c2ccncc2)[C@@H](C)CN([C@@H](C)CO)C(=O)c2cc(NS(=O)(=O)c3ccc(F)cc3)ccc2O1 | 0 | 1 | -59 | 10 | / | / | / | /
C[C@@H]1CN([C@H](C)CO)C(=O)c2cc(N(C)C)ccc2O[C@H]1CN(C)Cc1ccc(C(=O)Nc2ccccc2N)cc1 | / | 2 | -34 | 95 | / | / | / | /
